This note sets out measurements from the array DNA melting data of Ke et al. (doi:10.1101/2024.01.08.574731).

Series [1] can be described thus: melting temperature; fluorescence melt of hairpins on a sequencing array, two-state fit, raised by 9.35 °C to match UV melts. The following applies: sodium 0.088 M. In a few lines: (§1)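 In 50 mM Na-HEPES pH 8.0 containing 25 mM NaCl, hairpins from the library on a sequenced MiSeq flow cell were imaged for Cy3 fluorescence at 2.5 °C steps up to 60 °C, with Cy3 and quencher oligos annealed. After normalisation to pre-quench Cy3 and to control constructs, two-state fits with bootstrapping gave melting temperature and folding enthalpy. Four replicates were combined by inverse-variance weighting, and fitted temperatures were shifted up by 9.35 °C to match UV melts.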

The nature of series [2]: folding enthalpy; higher = less favourable; fluorescence melt of hairpins on a sequencing array, two-state fit. The following applies: sodium 0.088 M. An outline of the steps: as §1

Regarding GATCCCATCTGGGATC ((((((....)))))), the Tm in series [1] turned out to be 62.6 °C. Further, the folding enthalpy in series [2] is -36.2 kcal/mol.

In the case of GATCCCATGCGGGATC ((((((....)))))), the Tm in series [1] was found to be 60.6 °C. The folding enthalpy in series [2] is -34 kcal/mol.

Consider GATCCCATGGGGGATC ((((((....)))))), for which, in series [1], the Tm amounted to 60.1 °C. Moreover, the folding enthalpy in series [2] is -32.4 kcal/mol.

Regarding GATCCCCAAGGGATC ((((((...)))))), in series [1], the Tm turned out to be 58.9 °C. The folding enthalpy in series [2] is -30.9 kcal/mol.

For the sequence GATCCCCACTGGGATC ((((((....)))))), the Tm in series [1] was found to be 62.2 °C. The folding enthalpy in series [2] is -35.3 kcal/mol.

As for GATCCCCAGGGGGATC ((((((....)))))), the Tm in series [1] was determined as 65.5 °C. Moreover, the folding enthalpy in series [2] was -29 kcal/mol.

As for GATCCCCCATGGGATC ((((((....)))))), the Tm in series [1] worked out at 59.9 °C. Also, the folding enthalpy in series [2] is -36.5 kcal/mol.

GATCCCCCCGGGATC ((((((...)))))): the Tm in series [1] came out at 65.8 °C. In addition, the folding enthalpy in series [2] was -33.1 kcal/mol.

With GATCCCCGCGGGATC ((((((...)))))), in series [1], the Tm was 65.9 °C. Besides, in series [2], the folding enthalpy is -34.5 kcal/mol.

Consider GATCCCCTAAGGGATC ((((((....)))))), for which the Tm in series [1] was 63.2 °C. For the same sequence, in series [2], the folding enthalpy was -39.1 kcal/mol.

As to GATCCCCTACGGGATC ((((((....)))))), the Tm in series [1] is 61.9 °C. Further, the folding enthalpy in series [2] was -35.3 kcal/mol.

As to GATCCCCTATGGGATC ((((((....)))))), in series [1], the Tm was determined as 60.8 °C. For the same sequence, the folding enthalpy in series [2] was -36.9 kcal/mol.

For the sequence GATCCCCTCAGGGATC ((((((....)))))), in series [1], the Tm turned out to be 66 °C. Further, the folding enthalpy in series [2] is -41.7 kcal/mol.

As to GATCCCCTCGGGATC ((((((...)))))), in series [1], the Tm amounted to 61.4 °C. The folding enthalpy in series [2] is -35.6 kcal/mol.

For the sequence GATCCCGAAAGGGAAATC ((((((....)))..))), the Tm in series [1] came out at 35.1 °C. Besides, the folding enthalpy in series [2] is -12.1 kcal/mol.

As for GATCCCGAAAGGGAATC ((((((....))).))), the Tm in series [1] was found to be 49.6 °C. In series [2], the folding enthalpy was -14.5 kcal/mol.

For GATCCCGAAAGGGATATC ((((((....)))..))), in series [1], the Tm worked out at 52 °C. Moreover, the folding enthalpy in series [2] was -15.6 kcal/mol.

Regarding GATCCCGAAAGGGGAATC ((((((....)))..))), the Tm in series [1] came out at 36.1 °C. Also, the folding enthalpy in series [2] is -12.3 kcal/mol.

Consider GATCCCGAAAGGGGGATC ((((((....)))..))), for which the Tm in series [1] was 51 °C. Moreover, the folding enthalpy in series [2] is -20.1 kcal/mol.

Turning to GATCCCGACGGGGATC ((((((....)))))), the Tm in series [1] was found to be 65.8 °C. In series [2], the folding enthalpy was -27.8 kcal/mol.

On to GATCCCGACTGGGATC ((((((....)))))), for which the Tm in series [1] is 65.8 °C. Also, the folding enthalpy in series [2] was -38.5 kcal/mol.

As for GATCCCGCTGGGATC ((((((...)))))), the Tm in series [1] stood at 63.2 °C. Also, in series [2], the folding enthalpy is -37.4 kcal/mol.

As to GATCCCGGAAACGAGATC ((((.((....)).)))), the Tm in series [1] turned out to be 41.7 °C. Also, in series [2], the folding enthalpy was -29.6 kcal/mol.

GATCCCGGAAACGGAATC (((.(((....))).))): the Tm in series [1] was determined as 40.1 °C. The folding enthalpy in series [2] is -24.7 kcal/mol.

For GATCCCGGAGGGGATC ((((((....)))))), in series [1], the Tm stood at 65.8 °C. Further, the folding enthalpy in series [2] was -19.4 kcal/mol.

For GATCCCGGTGGGATC ((((((...)))))), the Tm in series [1] worked out at 65.7 °C. Besides, the folding enthalpy in series [2] is -29.6 kcal/mol.

As to GATCCCGTTGGGATC ((((((...)))))), the Tm in series [1] came out at 64.4 °C. Also, the folding enthalpy in series [2] was -31.5 kcal/mol.

With GATCCCGTTTGGGATC ((((((....)))))), the Tm in series [1] turned out to be 63.6 °C. Further, in series [2], the folding enthalpy is -43.4 kcal/mol.

Consider GATCCCTACCGGGATC ((((((....)))))), for which the Tm in series [1] is 61.9 °C. For the same sequence, in series [2], the folding enthalpy is -32.7 kcal/mol.

In the case of GATCCCTATTGGGATC ((((((....)))))), in series [1], the Tm is 62.8 °C. For the same sequence, the folding enthalpy in series [2] was -43.1 kcal/mol.

With GATCCCTCACGGGATC ((((((....)))))), the Tm in series [1] was 59 °C. Besides, the folding enthalpy in series [2] was -39.5 kcal/mol.

As for GATCCCTCTAGGGATC ((((((....)))))), the Tm in series [1] worked out at 66.6 °C. The folding enthalpy in series [2] is -33.9 kcal/mol.

On to GATCCCTCTGGGATC ((((((...)))))), for which the Tm in series [1] was found to be 66.6 °C. Also, the folding enthalpy in series [2] was -31.3 kcal/mol.

As to GATCCCTGCCGGGATC ((((((....)))))), the Tm in series [1] was determined as 60 °C. In addition, the folding enthalpy in series [2] was -42.8 kcal/mol.

For the sequence GATCCCTGGTGGGATC ((((((....)))))), in series [1], the Tm worked out at 58.1 °C. In series [2], the folding enthalpy is -31.1 kcal/mol.

For the sequence GATCCCTGTTGGGATC ((((((....)))))), the Tm in series [1] was found to be 62 °C. Further, in series [2], the folding enthalpy was -42.8 kcal/mol.

As for GATCCCTTCAGGGATC ((((((....)))))), the Tm in series [1] was determined as 68.3 °C. Besides, the folding enthalpy in series [2] is -31.4 kcal/mol.

With GATCCCTTCCGGGATC ((((((....)))))), the Tm in series [1] was 59.5 °C. For the same sequence, in series [2], the folding enthalpy was -35.3 kcal/mol.
